We go through 16 compounds from ChEMBL document CHEMBL1152836, “10H-Phenothiazines: a new class of enzyme inhibitors for inflammatory diseases” (Eur J Med Chem, 2009).

Test [1] in a line: Inhibition of prostaglandin synthetase. The procedure, abridged:
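Isolated soya bean lipoxygenase was the enzyme source. Arachidonic acid metabolites (prostaglandin E, leukotrienes) were analysed by reverse-phase ODS-18 HPLC with acetonitrile:water 70:30 mobile phase, detection at 280 nm. IC50 is the substrate concentration giving 50% inhibition. Values are the average of three independent experiments (n = 3).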

Test [2] in a line: Inhibition of superoxide dismutase assessed as inhibition of superoxide generation by spectrophotometry. The procedure, abridged: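 Superoxide generation measured in a cell-membrane-free system by spectrophotometry at 340 nm. IC50 is the substrate concentration giving 50% inhibition of enzyme activity. Values are the average of three independent experiments (n = 3).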
The nature of test [3]: Inhibition of phosphodiesterase assessed as production of inorganic phosphate. The procedure, abridged: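 Activity measured as inorganic phosphate released with 5'-nucleotidase present in excess. IC50 is the substrate concentration giving 50% inhibition of enzyme activity. Values are the average of three independent experiments (n = 3).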
Test [4] has as its target Glutathione hydrolase 1 proenzyme (Homo sapiens, UniProt P19440). Nature of the test: Inhibition of gamma-glutamyltranspeptidase by colorimetric assay. The procedure, abridged: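 Colorimetric read-out at 405 nm by a standard procedure. IC50 is the substrate concentration giving 50% inhibition of enzyme activity. Values are the average of three independent experiments (n = 3).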

Some results are limits rather than exact numbers.

Usually IC50 stands for the concentration needed to halve the response being measured.

Sequence of Glutathione hydrolase 1 proenzyme (P19440 1-380 limits assumed): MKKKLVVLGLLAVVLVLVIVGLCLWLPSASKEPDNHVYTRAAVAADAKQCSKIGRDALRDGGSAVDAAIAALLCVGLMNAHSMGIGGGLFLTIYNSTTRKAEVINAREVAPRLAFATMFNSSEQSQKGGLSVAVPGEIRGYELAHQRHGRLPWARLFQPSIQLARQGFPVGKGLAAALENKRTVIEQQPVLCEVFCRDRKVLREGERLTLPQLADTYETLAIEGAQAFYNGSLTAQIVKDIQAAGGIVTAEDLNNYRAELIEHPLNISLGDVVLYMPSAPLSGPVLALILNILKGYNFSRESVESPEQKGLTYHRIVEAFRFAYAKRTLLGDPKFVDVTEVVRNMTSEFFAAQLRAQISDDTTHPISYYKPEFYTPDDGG
Sequence of Glutathione hydrolase 1 proenzyme (P19440 381-569 limits assumed): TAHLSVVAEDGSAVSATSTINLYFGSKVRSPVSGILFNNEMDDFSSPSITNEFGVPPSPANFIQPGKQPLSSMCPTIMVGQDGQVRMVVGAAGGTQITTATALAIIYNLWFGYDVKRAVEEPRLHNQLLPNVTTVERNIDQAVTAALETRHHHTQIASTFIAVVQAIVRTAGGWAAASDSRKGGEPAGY

Turning to `CNC(=O)c1c(C)c2c(c(C(=O)NC)c1-c1ccc(Cl)cc1)Nc1ccccc1S2`, the IC50 in test [1] amounted to 23 µM; in test [2] it was 18 µM; in test [3] it was 18 µM; in test [4], 20 µM.
`CNC(=O)C1=C(C)C2=C(Nc3ccccc3S2)C(C(=O)NC)C1c1ccc(Cl)cc1` (stereo not drawn): the IC50 in test [1] was 28 µM; in test [2] it was 31 µM; in test [3], 26 µM; in test [4], over 35 µM.
On to `CNC(=O)C1=C(C)C2=C(Nc3ccccc3S2)C(C(=O)NC)C1c1ccc(OC)cc1` (stereo not drawn), for which the IC50 came to 20 µM in test [1], 18 µM in test [2], 21 µM in test [3] and 25 µM in test [4].
On to `CNC(=O)c1c(C)c2c(c(C(=O)NC)c1-c1ccccc1Cl)Nc1ccccc1S2`, for which the half-maximal inhibitory concentration (IC50) is 15 µM in test [1], 20 µM in test [2], 15 µM in test [3] and 18 µM in test [4].
As for `CNC(=O)C1=C(C)C2=C(Nc3ccccc3S2)C(C(=O)NC)C1c1ccccc1` (stereo not drawn), the half-inhibitory concentration (IC50) in test [1] came to 18 µM; in test [2] it was 15 µM; in test [3], 16 µM; in test [4] it was 20 µM.
The corresponding values for `CNC(=O)C1=C(C)C2=C(Nc3ccccc3S2)C(C(=O)NC)C1c1ccccc1OC` (stereo not drawn) are 20 µM, over 30 µM, over 30 µM and over 30 µM.
In the same order, the values of `CNC(=O)c1c(C)c2c(c(C(=O)NC)c1-c1ccccc1OC)Nc1ccccc1S2` are 22 µM, over 30 µM, 25 µM and 28 µM.
In the same order, the values of `CNC(=O)c1c(C)c2c(c(C(=O)NC)c1-c1ccc(OC)cc1)Nc1ccccc1S2` are 18 µM, 19 µM, 22 µM and 21 µM.
For the compound `CNC(=O)c1c(C)c2c(c(C(=O)NC)c1-c1ccc3c(c1)OCO3)Nc1ccccc1S2`, the IC50 in test [1] is 24 µM; in test [2] it was 20 µM; in test [3], 20 µM; in test [4] it was 18 µM.
Turning to `CNC(=O)C1=C(C)C2=C(Nc3ccccc3S2)C(C(=O)NC)C1c1ccc2c(c1)OCO2` (stereo not drawn), the half-maximal inhibitory concentration (IC50) in test [1] is 28 µM; in test [2] it was over 30 µM; in test [3], over 30 µM; in test [4], over 30 µM.
For the compound `CNC(=O)c1c(C)c2c(c(C(=O)NC)c1-c1ccccc1C)Nc1ccccc1S2`, the IC50 in test [1] came out at 21 µM; in test [2] it was 18 µM; in test [3], 18 µM; in test [4], 25 µM.
`CNC(=O)c1c(C)c2c(c(C(=O)NC)c1-c1ccccc1)Nc1ccccc1S2`: the results for the IC50 in test [1], in test [2] and in test [4] were 18 µM, 14 µM and 20 µM, respectively.
In the case of `CNC(=O)C1=C(C)C2=C(Nc3ccccc3S2)C(C(=O)NC)C1c1ccccc1Cl` (stereo not drawn), the IC50 in test [1] was found to be 16 µM; in test [2], 18 µM; in test [3], 13 µM; in test [4], 19 µM.
Turning to `CNC(=O)C1=C(C)C2=C(Nc3ccccc3S2)C(C(=O)NC)C1c1ccccc1C` (stereo not drawn), the IC50 in test [1] was 21 µM; in test [2], 17 µM; in test [3], 18 µM; in test [4] it was 22 µM.
As to `CC(=O)Oc1ccccc1C(=O)O` [ASPIRIN], the IC50 in test [1] amounted to 24 µM; in test [2] it was 28 µM; in test [3], 22 µM; in test [4] it was 36 µM.
Regarding `CNC(=O)C1=C(C)C2=C(Nc3ccccc3S2)C(C(=O)NC)C1c1ccc([N+](=O)[O-])cc1` (stereo not drawn), the half-inhibitory concentration (IC50) is 28 µM in test [1], 32 µM in test [2], over 30 µM in test [3] and 36 µM in test [4].
